Test results reported in ChEMBL document CHEMBL4041497, “Isolation of Phorbol Esters from Euphorbia grandicornis and Evaluation of Protein Kinase C- and Human Platelet-Activating Effects of Euphorbiaceae Diterpenes” (J Nat Prod, 2016).
Activity calls are given as the source filed them. The calls are words filed in the database; no cut-off is given here.

How the values were obtained:
[1] = target: T1, Protein kinase C (PKC) (Homo sapiens) (UniProt O94806+P41743+P17252+P05129+Q05655+P05771+Q05513+Q02156+P24723+Q15139+Q04759); assay: Activation of PKC in human platelet assessed as phosphorylation of AKT at ser-308 at 0.1 uM measured after 10 mins by Western blot analysis
Method in brief: (§1)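 Washed human platelets were prewarmed 3 min at 37 °C and exposed to compound for 10 min. They were lysed directly in 2× SDS sample buffer and boiled 5 min, then run on SDS-PAGE. Immunoblots used phospho-specific antibodies (phospho-Ser PKC substrate, p-Akt Ser308, p-ERK, p-p38, p-VASP, p-PKD, p-MARCKS) with HRP anti-rabbit and chemiluminescence. GAPDH served as loading control.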

[2] = target: T1, Protein kinase C (PKC) (Homo sapiens); assay: Activation of PKC in human platelet assessed as phosphorylation of PKD at 0.1 uM measured after 10 mins by Western blot analysis; method in brief: as §1
[3] = target: T1, Protein kinase C (PKC) (Homo sapiens); assay: Activation of PKC in human platelet assessed as phosphorylation of ERK at 0.1 uM measured after 10 mins by Western blot analysis; method in brief: as §1
[4] = target: T1, Protein kinase C (PKC) (Homo sapiens); assay: Activation of PKC in human platelet assessed as phosphorylation of PKC substrates at 0.1 uM measured after 10 mins by Western blot analysis; method in brief: as §1
[5] = target: Protein kinase C beta type (Homo sapiens) (UniProt P05771); assay: Induction of PKC-beta1 translocation from cytosol to plasma membrane in human platelet at 0.1 uM measured after 1 min by Western blot analysis
Method in brief: (§2)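 Platelets were treated with compound for 1 min, then lysed with 0.1% digitonin (4 °C, 3 min) and spun at 14 000 rpm for 10 min; the supernatant was the cytosol. The pellet was extracted with 1% Triton X-100 and respun; that supernatant was the membrane fraction. Both fractions were immunoblotted for PKC-α, -β, -δ and -θ.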

[6] = target: T1, Protein kinase C (PKC) (Homo sapiens); assay: Activation of PKC in human platelet assessed as phosphorylation of p38 at 0.1 uM measured after 10 mins by Western blot analysis; method in brief: as §1
[7] = target: Protein kinase C delta type (Homo sapiens) (UniProt Q05655); assay: Induction of PKC-delta translocation from cytosol to plasma membrane in human platelet at 0.1 uM measured after 1 min by Western blot analysis; method in brief: as §2
[8] = target: Protein kinase C alpha type (Homo sapiens) (UniProt P17252); assay: Induction of PKC-alpha translocation from cytosol to plasma membrane in human platelet at 0.1 uM measured after 1 min by Western blot analysis; method in brief: as §2
[9] = target: T1, Protein kinase C (PKC) (Homo sapiens); assay: Activation of PKC in human platelet assessed as phosphorylation of MARCK at 0.1 uM measured after 10 mins by Western blot analysis; method in brief: as §1
Protein kinase C (PKC) = assay: Activation of PKC in human platelet assessed as induction of platelet aggregation measured within 15 mins by tribidimetric method
[10] = target: T1, Protein kinase C (PKC) (Homo sapiens); assay: Activation of PKC in human platelet assessed as phosphorylation of VASP at 0.1 uM measured after 10 mins by Western blot analysis; method in brief: as §1
[11] = target: T1, Protein kinase C (PKC) (Homo sapiens); assay: Activation of PKC in human platelet assessed as increase in platelet secretion by measuring ATP release at 0.1 uM measured after 5 mins by luciferin-luciferase assay
Method in brief: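 Tyrode's-suspended washed human platelets (3 × 10^8/mL; Ca2+ 2 mM, glucose 11.1 mM, BSA 3.5 mg/mL). Prewarmed 3 min at 37 °C, then incubated 5 min at 37 °C with compound or DMSO vehicle. Spun 1 min at 4 °C; released ATP in supernatant read by luciferin–luciferase reaction. Means ± SEM, n = 3.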

[12] = target: T1, Protein kinase C (PKC) (Homo sapiens); assay: Activation of PKC in human platelet assessed as induction of platelet aggregation at 10 uM measured within 15 mins by tribidimetric method
Method in brief: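 Washed human platelets in Tyrode's solution (2 mM Ca2+, 11.1 mM glucose, 3.5 mg/mL BSA) at 3 × 10^8 platelets/mL, prewarmed 3 min at 37 °C, then given compound or DMSO vehicle with fast shaking (20 Hz) at 37 °C. Aggregation read turbidimetrically as maximal rise in light transmission at 450 nm within 15 min. Means ± SEM, n = 3.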

[13] = target: T1, Protein kinase C (PKC) (Homo sapiens); assay: Activation of PKC in human platelet assessed as reduction in phosphorylation of AKT at ser-308 at 0.1 uM in presence of PKCalpha/beta inhibitor Go6976 measured after 10 mins by Western blot analysis
Method in brief: (§3)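 Human platelets were pretreated 1 min with Go6976 1 μM or DMSO vehicle, then stimulated with compound. Lysates were made in 2× SDS sample buffer and boiled, then run on SDS-PAGE and nitrocellulose blots. Probes were phospho-specific antibodies (PKC substrates, Akt Ser308, MARCKS, VASP, p38) with chemiluminescent detection. GAPDH was the loading control.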

[14] = target: T1, Protein kinase C (PKC) (Homo sapiens); assay: Activation of PKC in human platelet assessed as increase in platelet secretion by measuring ATP release at 0.1 uM in presence of PKC inhibitor GF109203X measured after 5 mins by luciferin-luciferase assay
Method in brief: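 Washed human platelets at 3 × 10^8/mL in Tyrode's with Ca2+ 2 mM, glucose 11.1 mM and BSA 3.5 mg/mL. Prewarmed 3 min at 37 °C, then preincubated 3 min with GF109203X 1 μM before compound. After 5 min at 37 °C, spun at 4 °C; supernatant ATP measured by luciferin–luciferase bioluminescence. Means ± SEM, n = 3.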

[15] = target: T1, Protein kinase C (PKC) (Homo sapiens); assay: Activation of PKC in human platelet assessed as reduction in phosphorylation of PKC substrates at 0.1 uM in presence of PKCalpha/beta inhibitor Go6976 measured after 10 mins by Western blot analysis; method in brief: as §3
[16] = target: T1, Protein kinase C (PKC) (Homo sapiens); assay: Activation of PKC in human platelet assessed as reduction in phosphorylation of p38 at 0.1 in presence of PKCalpha/beta inhibitor Go6976 measured after 10 mins by Western blot analysis; method in brief: as §3
[17] = target: Protein kinase C theta type (Homo sapiens) (UniProt Q04759); assay: Induction of PKC-theta translocation from cytosol to plasma membrane in human platelet at 0.1 uM measured after 1 min by Western blot analysis; method in brief: as §2
[18] = target: T1, Protein kinase C (PKC) (Homo sapiens); assay: Activation of PKC in human platelet assessed as reduction in phosphorylation of MARCK at 0.1 uM in presence of PKCalpha/beta inhibitor Go6976 measured after 10 mins by Western blot analysis; method in brief: as §3
[19] = target: T1, Protein kinase C (PKC) (Homo sapiens); assay: Activation of PKC in human platelet assessed as increase in platelet secretion by measuring ATP release at 0.1 uM in presence of PKCalpha/beta inhibitor Go6976 measured after 5 mins by luciferin-luciferase assay
Method in brief: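 Washed human platelets at 3 × 10^8/mL in Tyrode's with Ca2+ 2 mM, glucose 11.1 mM and BSA 3.5 mg/mL. Pretreated 1 min with Go6976 1 μM or DMSO vehicle, then compound added. After 5 min at 37 °C, centrifuged at 4 °C; supernatant ATP quantified by luciferin–luciferase assay. Means ± SEM, n = 3.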

[20] = target: T1, Protein kinase C (PKC) (Homo sapiens); assay: Activation of PKC in human platelet assessed as reduction in phosphorylation of VASP at 0.1 uM in presence of PKCalpha/beta inhibitor Go6976 measured after 10 mins by Western blot analysis; method in brief: as §3

Protein kinase C beta type (Homo sapiens), sequence (P05771 2-671 limits assumed): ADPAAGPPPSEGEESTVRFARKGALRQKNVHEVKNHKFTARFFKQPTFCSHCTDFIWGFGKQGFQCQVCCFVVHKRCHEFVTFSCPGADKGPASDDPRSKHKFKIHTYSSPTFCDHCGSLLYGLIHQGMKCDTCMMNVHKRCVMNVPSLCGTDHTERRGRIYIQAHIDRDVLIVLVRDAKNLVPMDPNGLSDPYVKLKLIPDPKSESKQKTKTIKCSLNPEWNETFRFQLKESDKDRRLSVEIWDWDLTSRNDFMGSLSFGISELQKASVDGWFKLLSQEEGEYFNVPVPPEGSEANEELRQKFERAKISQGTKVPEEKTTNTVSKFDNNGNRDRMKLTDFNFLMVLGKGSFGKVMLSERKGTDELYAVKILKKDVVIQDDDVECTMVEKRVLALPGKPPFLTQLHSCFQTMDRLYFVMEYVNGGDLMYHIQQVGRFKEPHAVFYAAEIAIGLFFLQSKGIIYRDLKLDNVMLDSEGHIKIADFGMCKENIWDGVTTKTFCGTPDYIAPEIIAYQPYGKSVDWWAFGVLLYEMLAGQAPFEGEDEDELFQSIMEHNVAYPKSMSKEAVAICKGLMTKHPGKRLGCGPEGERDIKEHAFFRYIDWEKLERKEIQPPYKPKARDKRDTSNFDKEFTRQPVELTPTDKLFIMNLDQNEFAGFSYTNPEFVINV
Protein kinase C delta type (Homo sapiens), sequence (Q05655 whole entry, looked up): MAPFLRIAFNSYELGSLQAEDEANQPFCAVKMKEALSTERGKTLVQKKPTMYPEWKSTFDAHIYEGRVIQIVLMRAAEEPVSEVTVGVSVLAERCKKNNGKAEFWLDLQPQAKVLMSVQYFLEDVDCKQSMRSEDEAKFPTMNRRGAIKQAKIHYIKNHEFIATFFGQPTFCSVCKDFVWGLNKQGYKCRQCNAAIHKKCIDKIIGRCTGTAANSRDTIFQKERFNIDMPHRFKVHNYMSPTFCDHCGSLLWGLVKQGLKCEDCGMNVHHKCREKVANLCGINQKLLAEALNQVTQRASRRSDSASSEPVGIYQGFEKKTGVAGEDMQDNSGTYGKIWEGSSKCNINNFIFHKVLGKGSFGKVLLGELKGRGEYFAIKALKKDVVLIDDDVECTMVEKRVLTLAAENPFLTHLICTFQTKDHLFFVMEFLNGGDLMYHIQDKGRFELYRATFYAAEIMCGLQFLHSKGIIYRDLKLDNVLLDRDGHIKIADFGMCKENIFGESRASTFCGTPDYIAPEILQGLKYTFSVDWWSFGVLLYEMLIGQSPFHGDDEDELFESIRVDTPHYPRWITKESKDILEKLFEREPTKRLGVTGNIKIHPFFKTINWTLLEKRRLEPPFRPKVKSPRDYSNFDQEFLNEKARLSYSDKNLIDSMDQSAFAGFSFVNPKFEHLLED
Protein kinase C theta type (Homo sapiens), sequence (Q04759 whole entry, looked up): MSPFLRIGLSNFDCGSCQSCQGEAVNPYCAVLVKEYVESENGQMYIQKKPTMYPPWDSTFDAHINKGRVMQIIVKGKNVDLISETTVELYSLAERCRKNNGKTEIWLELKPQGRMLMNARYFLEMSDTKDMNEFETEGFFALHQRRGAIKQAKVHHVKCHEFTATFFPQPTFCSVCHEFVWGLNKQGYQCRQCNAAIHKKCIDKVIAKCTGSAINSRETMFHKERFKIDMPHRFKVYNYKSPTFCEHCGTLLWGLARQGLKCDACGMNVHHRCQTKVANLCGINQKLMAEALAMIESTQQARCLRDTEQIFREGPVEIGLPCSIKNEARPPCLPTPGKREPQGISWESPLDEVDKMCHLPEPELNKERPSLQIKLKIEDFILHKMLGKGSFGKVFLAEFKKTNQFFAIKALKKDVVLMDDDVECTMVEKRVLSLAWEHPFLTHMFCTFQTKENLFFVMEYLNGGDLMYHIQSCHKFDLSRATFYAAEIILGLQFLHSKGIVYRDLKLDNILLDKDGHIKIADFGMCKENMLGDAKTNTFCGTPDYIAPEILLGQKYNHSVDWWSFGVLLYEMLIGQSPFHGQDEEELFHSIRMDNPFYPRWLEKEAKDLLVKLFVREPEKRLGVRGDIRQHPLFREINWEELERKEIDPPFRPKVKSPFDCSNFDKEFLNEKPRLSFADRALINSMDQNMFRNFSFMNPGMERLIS

## C/C=C(/C)C(=O)O[C@H]1C(C)=C[C@]23C(=O)[C@@H](C=C(CO)[C@@H](O)[C@]12O)[C@H]1[C@@H](C[C@H]3C)C1(C)C [INGENOL MEBUTATE]
[1]
  Activity: Active
[2]
  Activity: Active
[3]
  Activity: Active
[4]
  Activity: Active
[5]
  Activity: Active
[6]
  Activity: Active
[7]
  Activity: Active
[8]
  Activity: Active
[9]
  Activity: Active
Protein kinase C (PKC)
  EC50: 0.0725 µM
[10]
  Activity: Active
[11]
  Activity: Active

## CC(=O)O[C@@H]1[C@H]2[C@@H](OC(=O)c3ccccc3)[C@@H](C)C[C@]2(OC(C)=O)[C@@H](OC(C)=O)[C@]2(C)OC[C@]13C(=O)C=C[C@H](C(C)(C)OC(C)=O)[C@@H]23
[12]
  Activity: inactive

## C/C=C(/C)C(=O)OC[C@]1(C)[C@H]2[C@@H]3C=C(COC(C)=O)C[C@]4(O)C(=O)C(C)=C[C@H]4[C@@]3(O)[C@H](C)C[C@]21OC(=O)C(C)C
Protein kinase C (PKC)
  EC50: 6.08 µM

## C/C=C(/C)C(=O)O[C@H]1C(C)=C[C@]23C(=O)[C@@H](C=C(C)[C@@H](O)[C@]12O)[C@H]1[C@@H](C[C@H]3C)C1(C)C
Protein kinase C (PKC)
  EC50: 5.04 µM

## CCCCCCCCCCCCCC(=O)O[C@@H]1[C@@H](C)[C@@]2(O)[C@@H](C=C(CO)C[C@]3(O)C(=O)C(C)=C[C@@H]23)[C@@H]2C(C)(C)[C@]12OC(C)=O
[13]
  Activity: inactive
[1]
  Activity: Active
[14]
  Activity: inactive
[2]
  Activity: Active
[3]
  Activity: Active
[15]
  Activity: inactive
[4]
  Activity: Active
[5]
  Activity: Active
[6]
  Activity: Active
[16]
  Activity: inactive
[7]
  Activity: Active
[17]
  Activity: Active
[8]
  Activity: Active
[18]
  Activity: inactive
[19]
  Activity: inactive
[9]
  Activity: Active
[10]
  Activity: Active
[11]
  Activity: Active
[20]
  Activity: inactive

## C=C1[C@H](OC(C)=O)CC(=O)C(C)(C)/C=C/[C@@H](C)C(=O)[C@@]2(OC(C)=O)C[C@@](C)(OC(C)=O)[C@H](OC(C)=O)[C@@H]2[C@H]1OC(C)=O
[12]
  Activity: inactive

## C=C1[C@H](OC(C)=O)CC(=O)C(C)(C)/C=C/[C@@H](C)C(=O)[C@@]2(OC(C)=O)C[C@@](C)(OC(=O)c3ccccc3)[C@H](OC(C)=O)[C@@H]2[C@H]1OC(C)=O
[12]
  Activity: inactive
